CHRM5 antagonist = CHRM5 antagonism in calcium assay; 360,000 compounds, 0.59% hits; CHO-hM5 cells, Fluo-8 calcium fluorescence, ACh EC80; P08912; inhibition, % at 3 µM;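 active = inhibition above a per-plate cutoff, the mean of that plate's test compounds plus 3 SD, cut at about 27% in these data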;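 note: 0% = acetylcholine EC80 with DMSO and 100% = DMSO without agonist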
CHRM4 antagonist = CHRM4 antagonism in calcium assay. CHO-hM4 cells, ACh EC80, Fluo-8 calcium fluorescence. inhibition, % at 3 µM. 360,000 compounds, 0.73% hits. AID 624125;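 active = inhibition above its plate's cutoff, the mean inhibition of sample wells plus 3 SD, cut at about 27% in these data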;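 note: 0% = acetylcholine EC80 with DMSO and 100% = DMSO without agonist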
Target sequence (P08173 whole entry, looked up): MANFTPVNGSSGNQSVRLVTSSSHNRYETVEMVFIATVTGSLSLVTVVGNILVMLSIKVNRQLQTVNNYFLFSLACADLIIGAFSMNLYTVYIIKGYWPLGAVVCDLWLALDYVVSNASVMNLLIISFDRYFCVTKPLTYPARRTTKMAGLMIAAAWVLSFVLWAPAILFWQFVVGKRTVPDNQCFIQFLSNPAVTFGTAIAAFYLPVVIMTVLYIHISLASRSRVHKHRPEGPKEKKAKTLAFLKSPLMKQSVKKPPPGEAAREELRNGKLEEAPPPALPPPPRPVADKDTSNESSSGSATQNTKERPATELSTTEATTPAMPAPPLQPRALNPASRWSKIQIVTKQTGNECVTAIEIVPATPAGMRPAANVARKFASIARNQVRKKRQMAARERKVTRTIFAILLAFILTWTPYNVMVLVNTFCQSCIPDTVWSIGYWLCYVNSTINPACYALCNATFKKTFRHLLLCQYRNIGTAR
CHRM4 PAM = potentiates acetylcholine response at human M4 receptor; activation, % at 3 µM; CHO-K1 hM4/Gqi5, Fluo-8 calcium fluorescence, ACh EC20; 0% = ACh EC20, 100% = maximal ACh; P08173; AID 624126; 360,000 compounds, 0.4% hits;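 active = activation above its plate's cutoff, the mean activation of sample wells plus 3 SD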
M5 PAM = potentiates acetylcholine response at human M5 receptor; CHO-K1 hM5, Fluo-8 calcium, ACh EC20 PAM; 0% = ACh EC20, 100% = ACh EC100; activation, % at 3 µM; 360,000 compounds, 0.3% hits;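 active = activation above the run cutoff, the mean activation of all test compounds plus 3 SD, cut at about 18% in these data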
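Probe or stimulus: acetylcholine, EC20 level; Assay system: human M5 receptor in CHO-K1 cells; Schedule: compound preincubation 140 s before EC20 acetylcholine addition; Technique: intracellular calcium via Fluo-8 fluorescence; Dosing: single-point, 3 µM nominal; Read-out basis: percent activation from peak-over-basal fluorescence ratio, scaled EC20-to-EC100 acetylcholine; Repeats: one well per compound, no replicates.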
M5 ag = agonists of human muscarinic M5 receptor (CHRM5) | P08912 | CHO-K1 hM5 cells, Fluo-8 calcium fluorescence; 0% DMSO wells, 100% maximal acetylcholine response | activation, % at 3 µM | 360,000 compounds, 0.19% hits | AID 624037;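 active = activation above the run's mean over test compounds plus 3 SD, cut at about 23% in these data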;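 note: signal is peak over basal fluorescence ratio across the kinetic read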
CHRM4 agonist = agonists of human muscarinic M4 receptor (CHRM4) | P08173 | CHO-K1 hM4/Gqi5, Fluo-8 calcium fluorescence; vehicle 0%, full acetylcholine response 100% | activation, % at 3 µM | 360,000 compounds, 0.14% hits | AID 624127;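 active = activation above the run mean over all test wells plus 3 SD, cut at about 32% in these data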;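 note: peak over basal fluorescence ratio per well then scaled between controls; 0% = DMSO wells and 100% = acetylcholine at EC100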
* marks the source's active call; other numbers are inactive results. Most compounds without a hit are left out; they make up all but 1.8% or so of the library.

SMILES	CHRM5 antagonist	CHRM4 antagonist	CHRM4 PAM	M5 PAM	M5 ag	CHRM4 agonist
COc1ccc(OCCNC(=O)C2(C)CCN2Cc2ccc3ccccc3c2)cc1 (stereo unspecified)	13.8	29.2*	-13.0	-18.9	-0.2	10.2
O=C(CSc1n[nH]c(=O)n1-c1cccnc1)N1CCOCC1	-11.6	0.0	3.1	19.5*	10.1	1.4
C/C(=N\NC(=O)CO/N=C(\C)c1cccs1)c1ccc(N)cc1	8.2	28.6*	11.6	-3.1	-4.9	0.8
Cc1c(C(=O)Nc2ccc3c(c2)OCCO3)sc2nc(-c3ccccc3)cn12	28.4*	33.6*	-11.2	-24.6	6.3	30.4
COc1ccc(-c2nn(-c3ccccc3)cc2C(=O)O)cc1	-0.4	-2.5	4.0	0.0	2.5	1.4
COc1ccc(C2NC(=S)N3C(c4ccc(OC)cc4)NC(=S)N23)cc1 (stereo unspecified)	-0.1	-1.6	16.7	-2.3	-4.9	1.2
CC(=O)Nc1nnc(CCS(=O)(=O)c2ccc(C)cc2)s1	-9.3	-6.7	0.3	8.0	7.3	0.8
COc1ccccc1CNc1nc(NCc2ccccc2OC)c2sccc2n1	25.4	10.5	-9.7	-13.9	3.2	12.4
COc1cccc(-c2c(C(=O)N/N=C/c3cccs3)nnn2-c2nonc2N)c1	-4.4	-8.9	2.9	-3.8	30.6*	8.2
O=C(Cn1c(=O)oc2cc(S(=O)(=O)N3CCCCCC3)ccc21)NC1CCCCC1	-7.3	-15.8	17.5*	-0.1	1.8	2.1
N#C/C(=C\c1ccc(N2CCOCC2)o1)C(=O)Nc1ccc(O)cc1	12.7	-2.7	-4.9	-10.2	24.3*	9.5
CN(CC(=O)NCCc1ccc(S(N)(=O)=O)cc1)CC(=O)Nc1ccc(Cl)c(C(F)(F)F)c1	1.4	-10.9	23.5*	8.5	-1.6	-1.4
O=C1Cn2nnc(-c3ccccc3)c2C2c3ccccc3CCN12 (stereo unspecified)	-0.7	-9.8	1.6	7.7	-0.3	-0.4
N#CCCn1nc(-c2ccccc2)cc1Nc1ccccc1NC(=O)c1cccs1	-13.8	-8.7	-6.5	21.5*	-2.5	5.8
CN(C)S(=O)(=O)c1ccc(C(=O)N2CCN=C2SCc2cccnc2)cc1	-1.3	14.2	19.5*	4.0	-5.0	2.1
CC(=O)OCc1c(C(F)(F)F)nn(C)c1Oc1cccc(C(F)(F)F)c1	-2.6	5.6	8.1	3.5	-0.8	-1.0
Cc1ccc(C)c(Nc2nn3c(=O)c4ccc(C(=O)NCc5cccnc5)cc4nc3s2)c1	6.6	31.0*	-5.8	-3.8	-2.1	-0.5
COc1ccc2nc(NC(=O)CSC(C)C(=O)Nc3cc(C)on3)sc2c1 (stereo unspecified)	-1.9	7.3	-1.2	-3.8	2.2	1.0
COc1ccc(OC)c(Nc2nc(NCCCN(C)C)nc(N)c2[N+](=O)[O-])c1	10.1	1.8	-3.4	-5.8	0.9	2.7
O=C(c1ccco1)N1CCN(S(=O)(=O)c2cc(Cl)ccc2Cl)CC1	-2.4	-13.4	-4.3	-2.8	-0.1	1.6
CCCNC(=O)CN(c1ccccc1)S(=O)(=O)c1ccc(OC)c(OC)c1	-12.0	-12.5	7.4	7.4	-1.5	2.7
O=C(/C=C/c1ccccc1)N1c2ccccc2Sc2ccc(C(F)(F)F)cc21	7.1	-6.7	29.0*	6.9	2.2	-0.1
COc1ccc(OC)c(NC(=O)Nc2ccc3c(c2)OCO3)c1	-8.6	7.3	8.7	-3.4	-0.9	1.4
CC1CCCN(c2ccc(C(=O)OCC(=O)N3c4ccccc4Sc4ccccc43)cc2[N+](=O)[O-])C1 (stereo unspecified)	5.8	29.8*	-31.5	-17.7	-5.2	-0.6
COCCCNC(=O)/C(C#N)=C/c1c(N2CCN(c3ccc(OC)cc3)CC2)nc2c(C)cccn2c1=O	31.1*	-6.5	-11.6	-9.7	-1.9	11.0
SMILES	CHRM5 antagonist	CHRM4 antagonist	CHRM4 PAM	M5 PAM	M5 ag	CHRM4 agonist
OCCC1CN(Cc2cccc(-n3cccn3)c2)CCN1Cc1ccccc1 (stereo unspecified)	-5.8	-10.4	7.0	9.0	-8.1	2.9
Oc1ccc(N=Nc2ccccc2)o1	1.5	-5.5	-1.7	-1.5	-2.4	1.0
COc1ccc(C(=O)Nc2ccc([N+](=O)[O-])cn2)c(OC)c1	11.4	-0.6	0.5	19.6*	-0.9	0.6
CCOc1ccc(CCN2C(=S)N([C@@H](Cc3ccc(O)cc3)CN3CCC[C@@H]3CN3C(=S)NC[C@@H]3Cc3ccccc3)C[C@@H]2CC(C)C)cc1	-0.8	-2.6	-1.8	0.2	-0.8	-0.2
COc1cc(C(=O)Nc2cccc(NC(=O)c3ccccc3)c2)cc(OC)c1OC	30.1*	-2.7	-10.9	-25.1	-6.6	14.2
Cc1cc(C(C)(C)CC(C)(C)C)ccc1OCCOCC[N+](C)(C)Cc1ccccc1	7.4	27.2*	-14.4	-14.7	-2.2	0.2
CC(=O)c1cccc(CN2CCC(n3nccc3NC(=O)c3ccc4c(c3)OCO4)CC2)c1	-0.6	-9.3	-2.3	0.4	-6.0	2.4
CCOc1ccc(C2C(C#N)=C(N)SC(N)=C2C#N)cc1OCC	4.3	5.3	0.6	-2.9	5.1	5.6
COc1cc(/C=C2\SC(=S)N(C(C(=O)O)c3ccccc3)C2=O)ccc1O (stereo unspecified)	27.1*	21.6	-21.4	-20.4	40.3*	40.4*
CC(=O)c1ccc(Oc2cnccn2)cc1	16.9	4.8	3.0	-7.7	-2.8	0.9
CCC(C)NC(=O)C1c2ccccc2C(=O)N1Cc1ccc(OC)cc1OC (stereo unspecified)	-9.2	-2.6	1.1	2.7	1.9	0.7
CCCn1c(NC(=O)CN2C(=O)NC3(CCCCC3)C2=O)nc2ccccc21	-3.6	-3.0	-2.8	1.9	-1.2	1.5
Cc1noc(-c2ccccc2)c1NC(=O)Nc1ccc(Cl)cc1	22.9	36.9*	-58.3	-20.3	-1.6	10.2
CN1CCN(C2=Cc3cc(Cl)ccc3Sc3cc(F)ccc32)CC1	44.5*	49.5*	-15.1	-28.8	-9.9	8.8
COc1ccc(S(=O)(=O)N2CCCC2=O)cc1N(C)S(C)(=O)=O	-1.5	-4.7	0.3	6.0	-1.2	0.4
Cc1ccc(C(=O)CCC(=O)N2CCN(C/C=C/c3ccccc3)CC2)cc1	8.9	-5.3	2.4	-5.8	-3.0	3.6
CCCn1c(=S)[nH]c2cc(C(=O)N3CCN(c4ccc(F)cc4)CC3)ccc2c1=O	1.1	3.9	2.5	0.7	0.5	0.1
